By EC50 is commonly meant the midpoint of the concentration-response curve. The term IC50 denotes the point on the concentration scale where inhibition reaches its midpoint. A low value points to inhibition by little substance. What is called Emax is the maximal effect, on the per cent scale that the assay sets. As a reminder, the Ki is a measure of affinity in units of concentration, obtained from inhibition or displacement. Low values mean a stronger hold on the target, high ones a looser hold on the target.

Test [1] deals with T1, Uracil nucleotide/cysteinyl leukotriene receptor (Homo sapiens, UniProt Q13304). The experiment in a line: Agonist activity at human GPR17 expressed in human 1321N1 cells assessed as induction of calcium mobilization after 1 hr by Oregon Green BAPTA-1/AM dye-based fluorescence assay. The test is classed as functional, cell-based. Summed up:
(§1)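 Stably transfected 1321N1 astrocytoma cells were trypsin/EDTA-harvested, held 45 min at 37°C, then loaded 1 h at 25°C in KRH buffer pH 7.4 with 3 µM Oregon Green BAPTA-1/AM and 1% Pluronic F127, washed, and plated at ~16,000 cells/well. Fluorescence was read at 520 nm for 30 s after compound injection. Efficacy was expressed relative to the maximum given by 10 µM MDL 29,951. EC50 came from concentration-response curves, run for compounds exceeding 50% stimulation at 10 µM. At least three independent experiments, each in duplicate.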

Another test concerns the target Glutamate NMDA receptor. The experiment in a line: Displacement of [3H]CCP from NMDA receptor glutamate binding site in rat cortical and hippocampal membranes.
Test [2] deals with T1, Uracil nucleotide/cysteinyl leukotriene receptor. The experiment in a line: Agonist activity at human GPR17 expressed in human 1321N1 cells assessed as induction of calcium mobilization at >30 uM after 1 hr by Oregon Green BAPTA-1/AM dye-based fluorescence assay relative to control. The test is classed as functional, cell-based. (In general: Calcium assays in cells follow changes in intracellular calcium, usually with a dye or a luminescent sensor.)

For test [3] the target is unchanged. The experiment in a line: Agonist activity at human GPR17 expressed in human 1321N1 cells assessed as induction of calcium mobilization at >10 uM after 1 hr by Oregon Green BAPTA-1/AM dye-based fluorescence assay relative to control. The test is classed as functional, cell-based.
Test [4] deals with P2Y purinoceptor 1 (Homo sapiens) (UniProt P47900). The experiment in a line: Agonist activity at human P2Y1 receptor transfected in human 1321N1 cells assessed as induction of calcium mobilization after 30 mins in presence of ADP by fluo-4 dye based assay. The test is classed as functional, cell-based. Summed up:
(§2)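 Calcium mobilization was measured in 1321N1 astrocytoma cells stably transfected with human P2Y1, P2Y2, P2Y4 or P2Y6 receptors, read on a Flexstation III microplate reader.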

Test [5] has as its target P2Y purinoceptor 4 (Homo sapiens) (UniProt P51582). The experiment in a line: Agonist activity at human P2Y4 receptor transfected in human 1321N1 cells assessed as induction of calcium mobilization after 30 mins in presence of UTP by fluo-4 dye based assay. The test is classed as functional, cell-based. Summed up: as §2
Test [6] has as its target Uracil nucleotide/cysteinyl leukotriene receptor (Mus musculus) (UniProt Q6NS65). The experiment in a line: Agonist activity at mouse GPR17 expressed in HEK293 cells assessed as induction of intracellular calcium mobilization at 10 uM by calcium 5-dye based assay relative to MDL 29,951. Format: functional, cell-based.
Test [7] concerns the target Uracil nucleotide/cysteinyl leukotriene receptor (Rattus norvegicus, UniProt Q09QM4). The experiment in a line: Agonist activity at rat GPR17 expressed in HEK293 cells assessed as induction of intracellular calcium mobilization by calcium 5-dye based assay. Format: functional, cell-based. Summed up:
(§3)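 HEK293 cells expressing rat or mouse GPR17 were seeded at 60,000 cells/well on poly-D-lysine plates and loaded 40 min with Calcium 5 indicator dye. Calcium signals were read on a plate reader. EC50 was obtained by nonlinear regression of concentration-response data. Means ± SEM from 3 independent experiments.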

In test [8] the target is Uracil nucleotide/cysteinyl leukotriene receptor (Rattus norvegicus) (UniProt Q09QM4). The experiment in a line: Agonist activity at rat GPR17 expressed in HEK293 cells assessed as induction of intracellular calcium mobilization at 10 uM by calcium 5-dye based assay relative to MDL 29,951. Format: functional, cell-based.
Sequence of Uracil nucleotide/cysteinyl leukotriene receptor (Rattus norvegicus) (Q09QM4 whole entry): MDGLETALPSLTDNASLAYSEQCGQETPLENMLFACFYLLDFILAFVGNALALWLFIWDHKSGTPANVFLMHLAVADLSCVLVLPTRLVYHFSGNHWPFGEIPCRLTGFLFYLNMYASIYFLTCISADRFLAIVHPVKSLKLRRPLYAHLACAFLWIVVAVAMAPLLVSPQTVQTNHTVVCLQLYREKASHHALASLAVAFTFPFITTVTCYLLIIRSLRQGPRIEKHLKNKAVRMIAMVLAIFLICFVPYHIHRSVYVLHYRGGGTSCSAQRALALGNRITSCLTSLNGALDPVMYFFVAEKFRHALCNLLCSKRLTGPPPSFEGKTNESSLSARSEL
For test [9], the target named is T2, P2Y purinoceptor 14 (Homo sapiens) (UniProt Q15391).
T2 sequence (whole entry): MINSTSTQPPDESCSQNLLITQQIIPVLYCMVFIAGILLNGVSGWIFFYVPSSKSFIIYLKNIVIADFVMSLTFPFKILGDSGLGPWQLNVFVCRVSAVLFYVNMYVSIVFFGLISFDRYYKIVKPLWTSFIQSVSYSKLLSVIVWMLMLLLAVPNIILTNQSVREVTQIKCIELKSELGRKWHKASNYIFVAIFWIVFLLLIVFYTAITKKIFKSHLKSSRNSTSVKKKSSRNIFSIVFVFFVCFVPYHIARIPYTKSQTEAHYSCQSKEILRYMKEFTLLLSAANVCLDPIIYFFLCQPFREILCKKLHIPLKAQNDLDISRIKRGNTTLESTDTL
The experiment in a line: Agonist activity at human P2Y14 receptor transfected in CHO cells assessed as induction of beta-arrestin translocation. Format: functional, cell-based. Summed up:
(§4)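 β-Arrestin translocation assays were run in CHO cells stably transfected with human P2Y12 or P2Y14 receptors.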

Test [10] has as its target P2Y purinoceptor 12 (Homo sapiens) (UniProt Q9H244). The experiment in a line: Agonist activity at human P2Y12 receptor transfected in CHO cells assessed as induction of beta-arrestin translocation. The test is classed as functional, cell-based. Summed up:
as §4

Test [11] is described as follows: Selectivity ratio of EC50 for rat GPR17 expressed in HEK293 cells to EC50 for human GPR17 expressed in human 1321N1 cells. Format: cell-based.
Test [12] has as its target T1, Uracil nucleotide/cysteinyl leukotriene receptor. The experiment in a line: Agonist activity at human GPR17 expressed in human 1321N1 cells assessed as induction of calcium mobilization after 1 hr by Oregon Green BAPTA-1/AM dye-based fluorescence assay relative to MDL 29,951. The test is classed as functional, cell-based. Summed up: as §1
Test [13] shares this target. The experiment in a line: Displacement of [3H]PSB-12150 from human GPR17 expressed in CHO cell membranes after 60 mins by liquid scintillation counting. Summed up: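 Membranes from CHO cells stably expressing human GPR17 were incubated 60 min at 25°C with 25 nM [3H]PSB-12150 (17 Ci/mmol), 10 mM MgCl2 and increasing test compound concentrations. Bound radioligand was separated by GF/B filtration and counted by liquid scintillation. Nonspecific binding was defined with 100 µM unlabeled PSB-12150. Ki came from the Cheng-Prusoff equation with KD 1190 nM. Three independent experiments in duplicate.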
For orientation: Displacement assays read how much labelled ligand stays bound in the presence of the test substance.

A short description of test [14]: Selectivity ratio of EC50 for mouse GPR17 expressed in HEK293 cells to EC50 for human GPR17 expressed in human 1321N1 cells. The test is classed as cell-based.
A further test concerns the target P2Y purinoceptor 2 (Homo sapiens, UniProt P41231). The experiment in a line: Agonist activity at human P2Y2 receptor transfected in human 1321N1 cells assessed as induction of calcium mobilization after 30 mins in presence of UTP by fluo-4 dye based assay. Format: functional, cell-based. Summed up:
as §2

Test [15] concerns the target Uracil nucleotide/cysteinyl leukotriene receptor (Mus musculus, UniProt Q6NS65). The experiment in a line: Agonist activity at mouse GPR17 expressed in HEK293 cells assessed as induction of intracellular calcium mobilization by calcium 5-dye based assay. Format: functional, cell-based. Summed up:
as §3

Test [16] addresses P2Y purinoceptor 6 (Homo sapiens) (UniProt Q15077). The experiment in a line: Agonist activity at human P2Y6 receptor transfected in human 1321N1 cells assessed as induction of calcium mobilization after 30 mins in presence of UDP by fluo-4 dye based assay. Format: functional, cell-based. Summed up:
as §2

Test [17] has as its target T1, Uracil nucleotide/cysteinyl leukotriene receptor. The experiment in a line: Agonist activity at human GPR17 expressed in human 1321N1 cells assessed as induction of calcium mobilization at >=10 uM after 1 hr by Oregon Green BAPTA-1/AM dye-based fluorescence assay relative to control. The test is classed as functional, cell-based.
The species entered for a further test is Homo sapiens. The experiment in a line: Selectivity ratio of EC50 for human P2Y2 receptor transfected in human 1321N1 cells to EC50 for human GPR17 expressed in human 1321N1 cells. Format: cell-based.
For test [18], the target named is T1, Uracil nucleotide/cysteinyl leukotriene receptor. The experiment in a line: Agonist activity at human GPR17 expressed in human 1321N1 cells assessed as induction of calcium mobilization at 30 uM after 1 hr by Oregon Green BAPTA-1/AM dye-based fluorescence assay relative to control. Format: functional, cell-based.

Active and inactive are the calls of the source. No cut-off for these calls is given here.

Sequence of P2Y purinoceptor 6 (Homo sapiens) (Q15077 whole entry): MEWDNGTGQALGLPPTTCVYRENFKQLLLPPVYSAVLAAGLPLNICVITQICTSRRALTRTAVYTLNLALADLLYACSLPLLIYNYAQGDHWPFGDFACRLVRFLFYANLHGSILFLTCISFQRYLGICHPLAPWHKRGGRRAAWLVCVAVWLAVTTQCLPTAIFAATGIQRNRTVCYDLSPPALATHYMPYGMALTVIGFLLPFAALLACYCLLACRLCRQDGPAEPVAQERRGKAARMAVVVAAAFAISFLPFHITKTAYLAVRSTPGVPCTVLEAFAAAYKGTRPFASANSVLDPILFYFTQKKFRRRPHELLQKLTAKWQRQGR
Sequence of Uracil nucleotide/cysteinyl leukotriene receptor (Rattus norvegicus, UniProt Q09QM4) (Q09QM4 whole entry): as the sequence (Q09QM4 whole entry) above
Sequence of P2Y purinoceptor 12 (Homo sapiens) (Q9H244 whole entry): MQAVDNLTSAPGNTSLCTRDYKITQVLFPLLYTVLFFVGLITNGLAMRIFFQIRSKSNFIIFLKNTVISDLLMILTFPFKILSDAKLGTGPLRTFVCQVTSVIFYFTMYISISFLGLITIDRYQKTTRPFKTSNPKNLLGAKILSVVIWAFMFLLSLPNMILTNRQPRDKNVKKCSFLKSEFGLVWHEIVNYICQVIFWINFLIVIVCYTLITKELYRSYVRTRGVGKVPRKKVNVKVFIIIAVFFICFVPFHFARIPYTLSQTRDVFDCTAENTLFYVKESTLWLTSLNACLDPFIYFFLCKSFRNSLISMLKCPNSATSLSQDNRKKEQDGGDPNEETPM
Sequence of P2Y purinoceptor 1 (Homo sapiens) (P47900 whole entry): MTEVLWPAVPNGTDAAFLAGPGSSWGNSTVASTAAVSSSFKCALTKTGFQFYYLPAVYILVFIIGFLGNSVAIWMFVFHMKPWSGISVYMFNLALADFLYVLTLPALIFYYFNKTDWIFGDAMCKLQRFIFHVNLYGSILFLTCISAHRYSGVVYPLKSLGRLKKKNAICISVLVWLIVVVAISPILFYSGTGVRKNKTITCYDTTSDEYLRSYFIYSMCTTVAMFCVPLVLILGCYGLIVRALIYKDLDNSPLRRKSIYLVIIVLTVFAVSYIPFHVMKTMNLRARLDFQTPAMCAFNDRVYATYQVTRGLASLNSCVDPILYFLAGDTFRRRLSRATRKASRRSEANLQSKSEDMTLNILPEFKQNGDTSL
Sequence of Uracil nucleotide/cysteinyl leukotriene receptor (Mus musculus, UniProt Q6NS65) (Q6NS65 whole entry): as the sequence (Q09QM4 whole entry) above, with D2N, T6A, A15S, S270A counted along it
Sequence of P2Y purinoceptor 4 (Homo sapiens) (P51582 whole entry): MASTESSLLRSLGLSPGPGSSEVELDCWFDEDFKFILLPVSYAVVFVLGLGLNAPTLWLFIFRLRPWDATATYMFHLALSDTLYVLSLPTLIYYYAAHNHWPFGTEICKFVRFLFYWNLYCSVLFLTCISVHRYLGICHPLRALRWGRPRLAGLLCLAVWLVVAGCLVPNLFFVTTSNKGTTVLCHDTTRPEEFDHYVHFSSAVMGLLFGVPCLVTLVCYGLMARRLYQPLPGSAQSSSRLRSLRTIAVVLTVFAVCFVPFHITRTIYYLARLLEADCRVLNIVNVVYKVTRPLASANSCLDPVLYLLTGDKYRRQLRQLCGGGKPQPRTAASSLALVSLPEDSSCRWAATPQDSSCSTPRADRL
Sequence of P2Y purinoceptor 2 (P41231 whole entry): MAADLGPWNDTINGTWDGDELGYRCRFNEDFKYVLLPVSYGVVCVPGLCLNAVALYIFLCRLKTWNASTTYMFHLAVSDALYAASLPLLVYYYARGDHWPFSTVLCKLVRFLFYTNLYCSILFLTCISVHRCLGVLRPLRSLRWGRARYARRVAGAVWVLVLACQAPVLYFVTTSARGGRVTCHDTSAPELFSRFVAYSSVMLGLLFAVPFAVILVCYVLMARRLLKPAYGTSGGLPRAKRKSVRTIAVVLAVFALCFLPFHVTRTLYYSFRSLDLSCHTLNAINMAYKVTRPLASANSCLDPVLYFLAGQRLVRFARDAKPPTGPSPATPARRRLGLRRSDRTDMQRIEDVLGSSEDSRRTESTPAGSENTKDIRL
T1 sequence (Q13304 whole entry): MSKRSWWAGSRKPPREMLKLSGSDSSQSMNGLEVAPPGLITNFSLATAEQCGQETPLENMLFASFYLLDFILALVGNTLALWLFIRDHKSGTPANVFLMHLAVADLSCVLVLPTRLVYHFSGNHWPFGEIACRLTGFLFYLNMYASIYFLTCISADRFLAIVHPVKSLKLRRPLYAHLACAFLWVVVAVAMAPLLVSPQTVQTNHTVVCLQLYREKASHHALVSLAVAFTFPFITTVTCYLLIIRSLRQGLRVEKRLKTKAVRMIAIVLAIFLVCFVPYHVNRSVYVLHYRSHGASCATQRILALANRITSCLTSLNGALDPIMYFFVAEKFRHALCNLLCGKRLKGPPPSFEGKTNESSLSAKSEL
Sequence of Uracil nucleotide/cysteinyl leukotriene receptor (Mus musculus) (Q6NS65 whole entry): as the sequence (Q09QM4 whole entry) above, with D2N, T6A, A15S, S270A counted along it

`O=C(O)CCc1c(C(=O)O)[nH]c2c(Cl)cccc12`: the concentration giving a half-maximal response (EC50) in test [1] is over 30 µM. Further, the IC50 on Glutamate NMDA receptor is over 1000 µM. Moreover, in test [2], the Activity was 5%.
`CCCCCCOc1cc(Cl)cc2[nH]c(C(=O)O)c(CCC(=O)O)c12`: the Activity in test [3] was found to be 40%. The EC50 in [1] is over 10 µM.
For the compound `CCCCCCOc1ccc2c(CCC(=O)O)c(C(=O)O)[nH]c2c1`, the result (in test [4]; in test [5]; in [9]; in test [10]; on P2Y purinoceptor 2; in test [16]) was inactive. Further, the maximum response (Emax) in [6] amounted to 28%; in test [8] it was 53%; in [12], 62%. In addition, the values for the 50% effective concentration (EC50) in test [7], in test [1] and in test [15] were 5.31 µM, 0.115 µM and 5.51 µM, respectively. Besides, the Ratio EC50 in [11] and in [14] was 34 to 48 in each case. For the same compound, the affinity in [13], expressed as Ki, was 1.5 µM.
Consider `O=C(O)CCc1c(C(=O)O)[nH]c2cccc(F)c12`, for which the Activity in test [17] worked out at 44%. For the same compound, the EC50 in [1] is at least 10 µM.
As to `CCCCCCOc1cc(Cl)c2c(CCC(=O)O)c(C(=O)O)[nH]c2c1`, the result in test [4], in test [5], in test [9], in test [10] and in test [16] was inactive. Moreover, the results for the maximal response (Emax) in [6], in test [8] and in test [12] were 59%, 77% and 95%, respectively. Also, the EC50 is 2.3 µM in test [7], 0.067 µM in test [1], at least 50 µM on P2Y purinoceptor 2 and 3.03 µM in [15]. Also, the results for the Ratio EC50 (in test [11]; in the test filed under Homo sapiens; in test [14]) were 34 to 48, over 700 and 34 to 48, respectively. In addition, the affinity in test [13] corresponds to a Ki of 13.1 µM.
As to `O=C(O)CCc1c(C(=O)O)[nH]c2ccc(Cl)cc12`, the 50% effective concentration (EC50) in test [1] was over 30 µM. The compound also gave an IC50 on Glutamate NMDA receptor of 35 µM. For the same compound, the Activity in [2] is 11%.
With `CCCCCCCCOc1cc(Cl)cc2[nH]c(C(=O)O)c(CCC(=O)O)c12`, in test [3], the Activity stood at 25%. Also, the EC50 in [1] was over 10 µM.
For the compound `O=C(O)CCc1c(C(=O)O)[nH]c2cccc(Cl)c12`, the EC50 in test [1] was 30 µM. In addition, in test [18], the Activity turned out to be 52%.
For the compound `O=C(O)CCc1c(C(=O)O)[nH]c2cc(Cl)cc(Cl)c12`, the outcome (in test [4]; in [5]; in test [9]; in test [10]; on P2Y purinoceptor 2; in test [16]) was inactive. In addition, the half-maximal effective concentration (EC50) in [7] is 0.705 µM; in [15], 1.11 µM. Also, the Ratio EC50 in test [11] and in [14] was 2 to 6 each time. This compound also came in with an inhibitory constant (Ki) in test [13] of 2.45 µM.

The values above are taken from ChEMBL document CHEMBL4196130, “3-(2-Carboxyethyl)indole-2-carboxylic Acid Derivatives: Structural Requirements and Properties of Potent Agonists of the Orphan G Protein-Coupled Receptor GPR17” (J Med Chem, 2018).
